Data reported in ChEMBL document CHEMBL3244174, “Synthesis and biological activity of some new furan quaternary salts” (J Med Chem, 1977).
The source made the active and inactive calls. The rule behind the calls is not given here.

Tests used:
Histoplasma capsulatum = experiment: Antifungal activity against Histoplasma capsulatum RNSH Hi-70 1/2 assessed as growth inhibition by agar dilution method; assay type: functional
Escherichia coli = experiment: Antibacterial activity against Escherichia coli 114 assessed as growth inhibition after 24 hrs by dilution tube method; assay type: functional; conditions: Escherichia coli, 114, 24 h
Method in brief: (§1)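 Broth tube dilution in Tryptone Soya Broth, duplicate tubes at each concentration. MIC (μg/ml) was the highest dilution preventing visible growth. Nitrofurantoin run under the same conditions.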

[1] = system: Mycobacterium tuberculosis; experiment: Antibacterial activity against Mycobacterium tuberculosis H37Rv assessed as growth inhibition by serial dilution method; assay type: functional
Method in brief: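 M. tuberculosis H37Rv maintained on Lowenstein–Jensen medium; tested in Youman's medium by serial dilution.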

[2] = Acute toxicity in ip dosed mouse; assay type: organism-based; conditions: in vivo
Method in brief: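 Mice dosed intraperitoneally; LD50 determined.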

[3] = system: Nippostrongylus brasiliensis; experiment: Anthelmintic activity against larvae stage of Nippostrongylus brasiliensis infected in rat assessed as decrease in worm load at 250 mg/kg, po administered on day 8 post infection; assay type: functional, organism-based; set-up: dose 250 mg/kg
Method in brief: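 Young male rats (25–30 g, University of Freiburg strain), 3 per compound, infected with 500 infective larvae; single 250 mg/kg oral dose on day 8. Worm loads of treated and control groups compared; 90% deparasitization taken as active. Whitlock–Bliss technique as modified by Steward.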

Enterococcus faecalis = experiment: Antibacterial activity against Streptococcus faecalis ATCC 10541 assessed as growth inhibition after 24 hrs by dilution tube method; assay type: functional; conditions: ATCC 10541, 24 h; method in brief: as §1
Candida albicans = experiment: Antifungal activity against Candida albicans SKF 2270 assessed as growth inhibition by agar dilution method; assay type: functional
Klebsiella pneumoniae = experiment: Antibacterial activity against Klebsiella pneumoniae ATCC 10031 assessed as growth inhibition after 24 hrs by dilution tube method; assay type: functional; conditions: ATCC 10031, 24 h; method in brief: as §1
Microsporum canis = experiment: Antifungal activity against Microsporum canis VM-200 USPHS assessed as growth inhibition by agar dilution method; assay type: functional
Trichophyton rubrum = experiment: Antifungal activity against Trichophyton rubrum 252 CSTM assessed as growth inhibition by agar dilution method; assay type: functional
Nannizzia gypsea = experiment: Antifungal activity against Microsporum gypseum 153 CSTM assessed as growth inhibition by agar dilution method; assay type: functional
[4] = system: Agrobacterium tumefaciens; experiment: Antibacterial activity against Agrobacterium tumefaciens NRRL B-36 assessed as growth inhibition after 24 hrs by dilution tube method; assay type: functional; conditions: NRRL B-36, 24 h; method in brief: as §1
[5] = system: Trichophyton mentagrophytes; experiment: Antifungal activity against Trichophyton mentagrophytes A-280 USPHS assessed as growth inhibition by agar dilution method; assay type: functional
Cryptococcus neoformans = experiment: Antifungal activity against Cryptococcus neoformans 103 assessed as growth inhibition by agar dilution method; assay type: functional
Rodentolepis nana = experiment: Anthelmintic activity against viable ova stage of Hymenolepis nana infected in rat assessed as decrease in intestinal worm load at 250 mg/kg, po measured on day 3; assay type: functional, organism-based; set-up: dose 250 mg/kg
Method in brief: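 Young male rats (25–30 g, University of Freiburg strain) infected with 200 viable ova, then given a single 250 mg/kg oral dose. Worms from each rat's small intestine collected and scored on day 3. A mean score of 0–10% of control taken as active.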

Pseudomonas aeruginosa = experiment: Antibacterial activity against Pseudomonas aeruginosa ATCC 10145 assessed as growth inhibition after 24 hrs by dilution tube method; assay type: functional; conditions: ATCC 10145, 24 h; method in brief: as §1
Staphylococcus aureus = experiment: Antibacterial activity against Staphylococcus aureus ATCC 6538 assessed as growth inhibition after 24 hrs by dilution tube method; assay type: functional; conditions: ATCC 6538, 24 h; method in brief: as §1
Salmonella typhi = experiment: Antibacterial activity against Salmonella typhi 115 assessed as growth inhibition after 24 hrs by dilution tube method; assay type: functional, Salmonella enterica subsp. enterica serovar Typhi; conditions: Salmonella enterica, 115, 24 h
Method in brief: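 Dilution tube method in Tryptone Soya Broth; MIC (μg/ml) taken as highest dilution preventing visible growth; duplicates at every concentration; nitrofurantoin reference run under same conditions.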

| Structure (SMILES) | MIC (Histoplasma capsulatum) [µg/mL] | MIC (Escherichia coli) [µg/mL] | MIC [1] [µg/mL] | LD50 [2] [mg/kg] | Activity [3] | MIC (Enterococcus faecalis) [µg/mL] | MIC (Candida albicans) [µg/mL] | MIC (Klebsiella pneumoniae) [µg/mL] | MIC (Microsporum canis) [µg/mL] | MIC (Trichophyton rubrum) [µg/mL] | MIC (Nannizzia gypsea) [µg/mL] | MIC [4] [µg/mL] | MIC [5] [µg/mL] | MIC (Cryptococcus neoformans) [µg/mL] | Activity (Rodentolepis nana) | MIC (Pseudomonas aeruginosa) [µg/mL] | MIC (Staphylococcus aureus) [µg/mL] | MIC (Salmonella typhi) [µg/mL] |
| --- | --- | --- | --- | --- | --- | --- | --- | --- | --- | --- | --- | --- | --- | --- | --- | --- | --- | --- |
| Cc1cc(OCCCC[N+](C)(C)Cc2ccc(Br)o2)c(C(C)C)cc1Cl.[Br-] | > 200 | > 200 | 7.5 | 25 | inactive | 7.5 | 50 | 2.5 | 75 | > 200 | 50 | 25 | 50 | 25 | inactive | 2.5 | 2.5 | > 200 |
| C[N+](C)(CCCCOc1c(Br)cc(Br)cc1Br)Cc1ccc(Br)o1.[Br-] | 50 | > 200 | 50 | 37.5 | inactive | 25 | > 200 | 7.5 | > 200 | > 200 | > 200 | 50 | > 200 | 25 | inactive | 5 | 5 | 100 |
| Cc1cc(OCCCCC[N+](C)(C)Cc2ccc([N+](=O)[O-])o2)c(C(C)C)cc1Cl.[Br-] | 100 | > 200 | 5 | 50 | inactive | 10 | > 200 | 2.5 | 100 | 100 | 100 | 25 | > 200 | 25 | inactive | 2.5 | 10 | 50 |
| C[N+](C)(CCCCCCOc1c(Br)cc(Br)cc1Br)Cc1ccc(Br)o1.[Br-] | 25 | 100 | 10 | 25 | inactive | 5 | > 200 | 1.5 | 100 | > 200 | > 200 | 7.5 | > 200 | 25 | inactive | 1.5 | 2 | 50 |
| C[N+](C)(CCCCCOc1c(Br)cc(Br)cc1Br)Cc1ccc(Br)o1.[Br-] | 100 | 100 | 10 | 25 | inactive | 7.5 | > 200 | 1.5 | > 200 | > 200 | > 200 | 25 | > 200 | 25 | inactive | 2 | 2 | 50 |
| Cc1cc(OCCCC[N+](C)(C)Cc2ccc([N+](=O)[O-])o2)c(C(C)C)cc1Cl.[Br-] | > 200 | > 200 | 10 | 75 | inactive | 25 | > 200 | 5 | > 200 | > 200 | > 200 | 25 | > 200 | 25 | inactive | 1.5 | 7.5 | > 200 |
| Cc1cc(OCCCCCCCCCCCC[N+](C)(C)Cc2ccc([N+](=O)[O-])o2)c(C(C)C)cc1Cl.Cc1ccc(S(=O)(=O)[O-])cc1 | > 200 | > 200 | 100 | – | – | 200 | > 200 | 200 | > 200 | > 200 | > 200 | > 200 | > 200 | 100 | – | 50 | 200 | > 200 |
| C[N+](C)(CCCCOc1c(Br)cc(Br)cc1Br)Cc1ccc([N+](=O)[O-])o1.[Br-] | 50 | > 200 | 25 | – | – | 50 | > 200 | 10 | > 200 | > 200 | > 200 | 50 | > 200 | 50 | – | 8 | 25 | > 200 |
| Cc1cc(OCCCCC[N+](C)(C)Cc2ccc(Br)o2)c(C(C)C)cc1Cl.[Br-] | 100 | 100 | 10 | 37.5 | inactive | 5 | > 200 | 2.5 | 100 | > 200 | > 200 | 10 | 100 | 10 | inactive | 2.5 | 2.5 | 50 |
| C[N+](C)(CCCCCCCCOc1c(Br)cc(Br)cc1Br)Cc1ccc(Br)o1.[Br-] | > 200 | > 200 | 50 | – | – | 4 | > 200 | 4 | > 200 | > 200 | > 200 | 7.5 | > 200 | 4 | – | 2 | 3 | > 200 |
| C[N+](C)(CCOc1ccc(Cl)cc1Cl)Cc1ccc([N+](=O)[O-])o1.[Br-] | > 200 | > 200 | > 200 | – | – | > 200 | > 200 | 100 | > 200 | > 200 | > 200 | > 200 | > 200 | > 200 | – | 100 | 200 | > 200 |
| Cc1cc(OCCCCCCCCCCCC[N+](C)(C)Cc2ccc(Br)o2)c(C(C)C)cc1Cl.Cc1ccc(S(=O)(=O)[O-])cc1 | > 200 | > 200 | 200 | – | – | > 200 | > 200 | 200 | > 200 | > 200 | > 200 | > 200 | > 200 | > 200 | – | 50 | 200 | > 200 |
| Cc1cc(OCC[N+](C)(C)Cc2ccc([N+](=O)[O-])o2)c(C(C)C)cc1Cl.Cc1ccc(S(=O)(=O)[O-])cc1 | > 200 | > 200 | 50 | – | – | 200 | > 200 | 25 | > 200 | > 200 | > 200 | 100 | > 200 | 100 | – | 25 | 100 | > 200 |
| Cc1cc(OCCCCCCCC[N+](C)(C)Cc2ccc(Br)o2)c(C(C)C)cc1Cl.Cc1ccc(S(=O)(=O)[O-])cc1 | > 200 | > 200 | 25 | – | – | 100 | > 200 | 100 | 100 | 200 | 200 | 100 | 200 | 50 | – | 25 | 100 | > 200 |
| Cc1ccc(C[N+](C)(C)CCOc2c(Br)cc(Br)cc2Br)o1.[Br-] | > 200 | > 200 | 25 | – | – | 50 | > 200 | 50 | > 200 | > 200 | > 200 | 100 | > 200 | 50 | – | 25 | 50 | > 200 |
| C[N+](C)(CCCCCCOc1c(Br)cc(Br)cc1Br)Cc1ccc([N+](=O)[O-])o1.[Br-] | 25 | 200 | 10 | 75 | inactive | 25 | > 200 | 5 | 100 | 100 | 100 | 25 | > 200 | 100 | inactive | 2.5 | 10 | 100 |
